ChEMBL document CHEMBL3044720, “Phytotoxic Eremophilanes from Ligularia macrophylla” (J Agric Food Chem, 2007)
Active and inactive are the calls of the source. No cut-off for these calls is given here.

System: Allium cepa
Experiment: Inhibition of mitotic cell division in Allium cepa cv. Evergreen (onion) root tips assessed as cell count at anaphase stage of cell cycle at 100 to 300 uM at 24 degC
Type: functional, organism-based
Conditions: not given

Q: Which inhibition does the source give for `C/C=C(/C)C(=O)O[C@@H]1c2c(C)coc2C[C@@]2(O)CCC[C@H](C)[C@@]12C` here?
A: Its inhibition is “inactive”.

System: Lactuca sativa
Experiment: Phytotoxic activity against Lactuca sativa (lettuce) seeds assessed as inhibition of germination at 100 uM at 26 degC measured 7 days post-drug dose
Type: functional, organism-based
Conditions: not given
Outline: (§1)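 Each well held 5 mg lettuce or 10 mg bentgrass seed plus 250 µL of compound in water with 3% acetone final; acetone/water controls were included. Sealed plates were kept at 26 °C under continuous light (173 µmol/m²/s). Germination was rated visually on a 0–5 scale (0 = no effect, 5 = no germination/growth) against controls, after 7 days for lettuce and 12 days for bentgrass.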

Q: `CC/C=C\C/C=C\C/C=C\CCCCCCCC(=O)O` [LINOLENIC ACID] was tested. Which inhibition did it give?
A: Its inhibition is “inactive”.

Q: With `C/C=C(/C)C(=O)O[C@@H]1c2c(C)coc2C[C@@]2(O)CCC[C@H](C)[C@@]12C` as the compound, how does the inhibition read?
A: Its inhibition is “inactive”.

System: Agrostis stolonifera
Experiment: Phytotoxic activity against Agrostis stolonifera seeds assessed as inhibition of germination at 10 uM at 26 degC measured 12 days post-drug dose
Type: functional, organism-based
Conditions: not given
Outline: as §1

Q: For `CC/C=C\C/C=C\C/C=C\CCCCCCCC(=O)O` [LINOLENIC ACID], which inhibition is on record?
A: Its inhibition is “inactive”.

Q: `C/C=C(/C)C(=O)O[C@@H]1c2c(C)coc2C[C@@]2(O)CCC[C@H](C)[C@@]12C` was tested. Which inhibition did it give?
A: Its inhibition is “inactive”.

System: Agrostis stolonifera
Experiment: Phytotoxic activity against Agrostis stolonifera seeds assessed as inhibition of germination at 1000 uM at 26 degC measured 12 days post-drug dose
Type: functional, organism-based
Conditions: not given
Outline: as §1

Q: For `CC/C=C\C/C=C\C/C=C\CCCCCCCC(=O)O` [LINOLENIC ACID], which inhibition is on record?
A: The inhibition was “inactive”.

System: Lactuca sativa
Experiment: Phytotoxic activity against Lactuca sativa (lettuce) seeds assessed as inhibition of germination at 1 uM at 26 degC measured 7 days post-drug dose
Type: functional, organism-based
Conditions: not given
Outline: as §1

Q: How did the inhibition turn out when `CC/C=C\C/C=C\C/C=C\CCCCCCCC(=O)O` [LINOLENIC ACID] was run?
A: The inhibition was “inactive”.

Q: Which inhibition does the source give for `C/C=C(/C)C(=O)O[C@@H]1c2c(C)coc2C[C@@]2(O)CCC[C@H](C)[C@@]12C` here?
A: Its inhibition is “inactive”.

System: Coptotermes formosanus
Experiment: Antitermite activity against greater than third-instar stage of Coptotermes formosanus workers/1 soldier in compound-pretreated filter paper assessed as mortality at 0.5% at 26 degC after 13 days (reference value: 3.8 +/-4.8%)
Type: functional
Conditions: not given
Outline: (§2)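 Test material in acetone (100 µL) was blotted onto 2.5 cm filter paper discs, dried several hours, then moistened with 100 µL water. Each dish held 20 workers (third instar or greater) and two soldiers. Dishes were kept at ca. 100% RH and 26 °C, with water-only controls. Four replicates came from different colonies. Mortality was scored daily for 3 weeks, reported as mean and SD, and compared by ANOVA with Fisher LSD (P < 0.05).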

Q: Which mortality does the source give for `CC/C=C\C/C=C\C/C=C\CCCCCCCC(=O)O` [LINOLENIC ACID] here?
A: Its mortality is 5%.

Q: `C/C=C(/C)C(=O)O[C@@H]1c2c(C)coc2C[C@@]2(O)CCC[C@H](C)[C@@]12C` was tested. Which mortality did it give?
A: Its mortality is 16.3%.

System: Coptotermes formosanus
Experiment: Antitermite activity against greater than third-instar stage of Coptotermes formosanus workers/1 soldier in compound-pretreated filter paper assessed as mortality at 0.5% at 26 degC after 1 day (reference value: 0%)
Type: functional
Conditions: not given
Outline: as §2

Q: `CC/C=C\C/C=C\C/C=C\CCCCCCCC(=O)O` [LINOLENIC ACID] was tested. Which mortality did it give?
A: Its mortality is 0%.

Q: `C/C=C(/C)C(=O)O[C@@H]1c2c(C)coc2C[C@@]2(O)CCC[C@H](C)[C@@]12C` was tested. Which mortality did it give?
A: Its mortality is 1.3%.

System: Cucumis sativus
Experiment: Inhibition of photosynthetic electron transport rate in Cucumis sativa Straight Eight (cucumber) cotyledons assessed as chlorophyll fluorescence at 100 uM at 22 degC measured at 2 to 24 hr post-drug treatment under constant light by fluorometer analysis
Type: functional, organism-based
Conditions: not given
Outline: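 8 mm cotyledon discs were cut from 6-day-old cucumber 'Straight Eight'. Variable chlorophyll fluorescence was read with a pulse-modulated fluorometer before treatment, then at 2, 4, 8 and 24 h. Discs sat in 1 mL 0.1% Tween 20 with 100 µM compound, 0.1% acetone solvent control or 10 µM atrazine, at 22 °C under continuous light; triplicate.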

Q: With `C/C=C(/C)C(=O)O[C@@H]1c2c(C)coc2C[C@@]2(O)CCC[C@H](C)[C@@]12C` as the compound, how does the inhibition read?
A: Its inhibition is “Active”.

System: Agrostis stolonifera
Experiment: Phytotoxic activity against Agrostis stolonifera seeds assessed as inhibition of germination at 100 uM at 26 degC measured 12 days post-drug dose
Type: functional, organism-based
Conditions: not given
Outline: as §1

Q: `CC/C=C\C/C=C\C/C=C\CCCCCCCC(=O)O` [LINOLENIC ACID] was tested. Which inhibition did it give?
A: Its inhibition is “inactive”.

System: Coptotermes formosanus
Experiment: Antitermite activity against greater than third-instar stage of Coptotermes formosanus workers/1 soldier in compound-pretreated filter paper assessed as mortality at 0.5% at 26 degC after 21 days (reference value: 3.8 +/-4.8%)
Type: functional
Conditions: not given
Outline: as §2

Q: How did the mortality turn out when `CC/C=C\C/C=C\C/C=C\CCCCCCCC(=O)O` [LINOLENIC ACID] was run?
A: The mortality was 6.3%.

Q: For `C/C=C(/C)C(=O)O[C@@H]1c2c(C)coc2C[C@@]2(O)CCC[C@H](C)[C@@]12C`, which mortality is on record?
A: Its mortality is 18.8%.

System: Allium cepa
Experiment: Inhibition of mitotic cell division in Allium cepa cv. Evergreen (onion) root tips assessed as cell count at telophase stage of cell cycle at 100 to 300 uM at 24 degC
Type: functional, organism-based
Conditions: not given

Q: For `C/C=C(/C)C(=O)O[C@@H]1c2c(C)coc2C[C@@]2(O)CCC[C@H](C)[C@@]12C`, which inhibition is on record?
A: The inhibition was “inactive”.

System: Allium cepa
Experiment: Inhibition of mitotic cell division in Allium cepa cv. Evergreen (onion) root tips assessed as cell count at prophase stage of cell cycle at 100 to 300 uM at 24 degC
Type: functional, organism-based
Conditions: not given

Q: With `C/C=C(/C)C(=O)O[C@@H]1c2c(C)coc2C[C@@]2(O)CCC[C@H](C)[C@@]12C` as the compound, how does the inhibition read?
A: The inhibition was “inactive”.

System: Colletotrichum gloeosporioides
Experiment: Antifungal activity against Colletotrichum gloeosporioides assessed as growth inhibition at 10 ug after 4-5 days by direct bioautography
Type: functional, organism-based
Conditions: not given
Outline: (§3)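 Direct TLC bioautography against strawberry-anthracnose Colletotrichum isolates grown on PDA at 24 ± 2 °C under a 12 h photoperiod. Conidia were harvested from 7–10-day cultures and filtered. Developed plates carrying 10 µg/spot were sprayed with 10^5 spores/mL and held in a moisture chamber for 4 days at 26 °C with a 12 h photoperiod. Zone diameters were measured 4–5 days after treatment.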

Q: Which “growth inhibition (GI)” value does the source give for `CC/C=C\C/C=C\C/C=C\CCCCCCCC(=O)O` [LINOLENIC ACID] here?
A: The value was “inactive”.

System: Colletotrichum acutatum
Experiment: Antifungal activity against Colletotrichum acutatum assessed as diameter of growth inhibitory zone at 10 ug after 4-5 days by direct bioautography
Type: functional
Conditions: not given
Outline: as §3

Q: For `CC/C=C\C/C=C\C/C=C\CCCCCCCC(=O)O` [LINOLENIC ACID], which Activity is on record?
A: The Activity was 2.9 mm.

System: Lactuca sativa
Experiment: Phytotoxic activity against Lactuca sativa (lettuce) seeds assessed as inhibition of germination at 10 uM at 26 degC measured 7 days post-drug dose
Type: functional, organism-based
Conditions: not given
Outline: as §1

Q: `CC/C=C\C/C=C\C/C=C\CCCCCCCC(=O)O` [LINOLENIC ACID] was tested. Which inhibition did it give?
A: The inhibition was “inactive”.

Q: How did the inhibition turn out when `C/C=C(/C)C(=O)O[C@@H]1c2c(C)coc2C[C@@]2(O)CCC[C@H](C)[C@@]12C` was run?
A: Its inhibition is “inactive”.

System: Cucumis sativus
Experiment: Induction of cell membrane integrity disruption in Cucumis sativus (cucumber) cotyledons assessed as electrolyte leakage at 25 degC by conductivity meter analysis
Type: functional
Conditions: not given
Outline: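 Twenty-five 4 mm cucumber cotyledon discs (~50 mg fresh weight) were bathed in 5 mL of 2% sucrose, 1 mM MES pH 6.5, with 1% (v/v) acetone final in controls and treatments. Incubation was at 25 °C in darkness. Leakage into the bathing medium was followed over time by conductivity; six replicates per treatment.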

Q: For `C/C=C(/C)C(=O)O[C@@H]1c2c(C)coc2C[C@@]2(O)CCC[C@H](C)[C@@]12C`, which Activity is on record?
A: The Activity was “inactive”.

System: Coptotermes formosanus
Experiment: Antitermite activity against greater than third-instar stage of Coptotermes formosanus workers/1 soldier in compound-pretreated filter paper assessed as filter paper consumption at 0.5% at 26 degC after 21 days (reference value: 41.4 +/-5.6 mg)
Type: functional
Conditions: not given

Q: For `CC/C=C\C/C=C\C/C=C\CCCCCCCC(=O)O` [LINOLENIC ACID], which Activity is on record?
A: The Activity was 44.2 mg.

Q: `C/C=C(/C)C(=O)O[C@@H]1c2c(C)coc2C[C@@]2(O)CCC[C@H](C)[C@@]12C` was tested. Which Activity did it give?
A: The Activity was 16.5 mg.

System: Colletotrichum fragariae
Experiment: Antifungal activity against Colletotrichum fragariae assessed as growth inhibition at 10 ug after 4-5 days by direct bioautography
Type: functional, organism-based
Conditions: not given
Outline: as §3

Q: Which “growth inhibition (GI)” value does the source give for `CC/C=C\C/C=C\C/C=C\CCCCCCCC(=O)O` [LINOLENIC ACID] here?
A: Its value is “inactive”.

System: Agrostis stolonifera
Experiment: Phytotoxic activity against Agrostis stolonifera seeds assessed as inhibition of germination at 1 uM at 26 degC measured 12 days post-drug dose
Type: functional, organism-based
Conditions: not given
Outline: as §1

Q: For `CC/C=C\C/C=C\C/C=C\CCCCCCCC(=O)O` [LINOLENIC ACID], which inhibition is on record?
A: Its inhibition is “inactive”.

Q: For `C/C=C(/C)C(=O)O[C@@H]1c2c(C)coc2C[C@@]2(O)CCC[C@H](C)[C@@]12C`, which inhibition is on record?
A: The inhibition was “inactive”.

System: Allium cepa
Experiment: Inhibition of mitotic cell division in Allium cepa cv. Evergreen (onion) root tips assessed as cell count at metaphase stage of cell cycle at 100 to 300 uM at 24 degC
Type: functional, organism-based
Conditions: not given

Q: Which inhibition does the source give for `C/C=C(/C)C(=O)O[C@@H]1c2c(C)coc2C[C@@]2(O)CCC[C@H](C)[C@@]12C` here?
A: Its inhibition is “inactive”.

System: Lactuca sativa
Experiment: Phytotoxic activity against Lactuca sativa (lettuce) seeds assessed as inhibition of germination at 1000 uM at 26 degC measured 7 days post-drug dose
Type: functional, organism-based
Conditions: not given
Outline: as §1

Q: With `CC/C=C\C/C=C\C/C=C\CCCCCCCC(=O)O` [LINOLENIC ACID] as the compound, how does the inhibition read?
A: The inhibition was “inactive”.

System: Coptotermes formosanus
Experiment: Antitermite activity against greater than third-instar stage of Coptotermes formosanus workers/1 soldier in compound-pretreated filter paper assessed as mortality at 0.5% at 26 degC after 6 days (reference value: 2.5 +/-5%)
Type: functional
Conditions: not given
Outline: as §2

Q: How did the mortality turn out when `CC/C=C\C/C=C\C/C=C\CCCCCCCC(=O)O` [LINOLENIC ACID] was run?
A: Its mortality is 0%.

Q: With `C/C=C(/C)C(=O)O[C@@H]1c2c(C)coc2C[C@@]2(O)CCC[C@H](C)[C@@]12C` as the compound, how does the mortality read?
A: The mortality was 3.8%.

System: Lemna aequinoctialis
Experiment: Phytotoxic activity against three-frond Lemna paucicostata colonies assessed as growth inhibition after 4 days
Type: functional, organism-based
Conditions: 96 h
Outline: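 Hoagland medium at pH 5.5 was filter-sterilized, with compound added in acetone or EtOH (1% final); tested range 100 to 0.1 µM. Two three-frond colonies from 4–5-day-old stock cultures were placed per well. Total frond area was imaged on days 0–4, and % increase was taken relative to day 0. IC50 came from a four-parameter logistic fit in R drc.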

Q: Which IC50 does the source give for `C/C=C(/C)C(=O)O[C@@H]1c2c(C)coc2C[C@@]2(O)CCC[C@H](C)[C@@]12C` here?
A: Its IC50 is 2940 nM.
